# KCNK3 block: human KCNK3 channel inhibition, primary screen | CHO-KCNK3 thallium flux, FluxOR fluorescence; stronger effect = lower value | B-score at 10 µM | 340,000 tested, 0.84% active | O14649;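 active = B-score under library mean minus 4 SD, starting fluorescence ratio at most library mean plus 5 SD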;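 also: more negative B-score means stronger inhibition of thallium flux through KCNK3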
# KCNK9 block: blocks the human KCNK9 two-pore domain potassium channel; Q9NPC2; HEK293 KCNK9, FluxOR thallium flux fluorescence; stronger effect = lower value; B-score at 10 µM; 310,000 tested, 1.2% active;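 active = ratio B-score over 3 SD below the library mean, with starting fluorescence within 5 SD of its mean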;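 also: negative B-score means less thallium flux so channel inhibition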
# KCNQ1 act: potentiates or activates the human KCNQ1 potassium channel. CHO-K1 KCNQ1, thallium flux FluxOR fluorescence; stronger effect = higher value. B-score at 10 µM. 310,000 tested, 0.35% active. P51787;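 active = fluorescence ratio B-score, a plate-corrected score, at least three library SD, with initial intensity B-score within 5 SD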
#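 assay system = CHO-K1 cells stably expressing KCNQ1 | medium = assay buffer, equal DMSO in all wells | timing = 37 °C overnight plating, 90-min dark dye load, 20-min compound pretreatment | measured by = kinetic FluxOR thallium fluorescence, 10-s 1-Hz baseline, 110-s post-stimulus read | measure = fluorescence change relative to baseline, converted to B score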
# KCNQ1 inh: human KCNQ1 channel inhibition; 310,000 tested, 1.3% active; B-score at 10 µM; CHO-K1 KCNQ1, FluxOR thallium flux fluorescence; stronger effect = higher value; P51787;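 active = compounds whose thallium flux B-score, printed positive for inhibition, exceeds three library SD while starting fluorescence stays within three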;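 also: channel opened by potassium depolarization with thallium stimulus after 20 min compound exposure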
# Kir21 block: inhibitors of mouse Kir2.1 inward-rectifier potassium channel | B-score at 10 µM | 310,000 tested, 0.85% active | HEK293-Kir2.1, FluxOR thallium flux fluorescence; stronger effect = lower value;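 active = fluorescence ratio B-score at or below minus 3 SD of library scores, with starting-brightness B-score within 2 SD, cut at about -4.2 in these data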;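 also: channel flux triggered by added potassium and thallium sulfate stimulus; B-score of peak minus minimum fluorescence over baseline after thallium stimulus; more negative B-score means stronger Kir2.1 block with less thallium influx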
# hERG protect: shields human hERG channel from block by proarrhythmic agents; CHO-hERG, FluxOR thallium flux, dofetilide IC70 present; 310,000 tested, 0.51% active; activation (rescue from dofetilide block), less the hit threshold, % at 10 µM;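 active = activation above the mean of controls blocked by dofetilide plus 5 SD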;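 also: thallium influx through hERG after potassium depolarization seen as dye fluorescence rise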
# A number is an active result; . = inactive; / = no result given. Compounds with a hit are over-represented: about 3.8% of the library has one in this group of screens.
SMILES,KCNK3 block,KCNK9 block,KCNQ1 act,KCNQ1 inh,Kir21 block,hERG protect
O=C(O)CCC(=O)Nc1cccc(-c2csc(-c3ccccc3)n2)c1,.,.,.,.,.,.
CC12CCC(C(=O)NCc3ccc4c(c3)OCO4)(CC1=O)C2(C)C (centres undefined),.,.,.,.,.,5.3
CCN1CCN(c2ccc(S(=O)(=O)N3CCCCC3)cc2NC(=O)c2cccc(OC(F)F)c2)CC1,.,.,.,.,.,.
O=C(Nc1cccnc1Cl)c1cccc(S(=O)(=O)N2CCOCC2)c1,.,.,.,.,.,.
CC(C)=CCN1CCN(Cc2c[nH]c3ccccc23)CC1CCO (centres undefined),.,.,.,.,.,.
O=C(NCc1cccnc1)c1ccc(COc2ccccc2Br)o1,.,.,.,.,.,.
Cn1c(CNC(=O)c2ccccc2F)nnc1SCc1nc2ccccc2c(=O)[nH]1,/,.,.,.,.,6.8
CC(C)(C)OC(=O)C[C@H]1C/C=C\C[C@H](CC(=O)NCCO)C(=O)N[C@@H](c2ccccc2)COC1=O,.,/,/,/,/,/
C/C(=N\NC(=O)c1cc2ccccc2cc1O)c1ccccn1,.,.,7,.,.,.
O=C(CSCc1ccco1)Nc1cc(C(F)(F)F)ccc1N1CCOCC1,.,-6.7,.,.,.,.
Cc1cc(C)n(CCOc2ccc(Cl)cc2Cl)n1,.,.,.,.,.,9.2
CCOc1ccc(/C=N/NC(=O)c2cccc3ccccc23)c(OCC)c1,.,.,.,.,.,.
O=C(/C=C/c1ccccc1)CC(O)(c1ccccc1)C(F)(F)F (centres undefined),.,.,.,.,-6.29,.
CC(OC(=O)Cc1coc2ccc3ccccc3c12)C(=O)Nc1ncc(Cl)cc1Cl (centres undefined),.,.,.,.,-5.56,.
CC(C)Cn1c(N)c(C(=O)COC(=O)[C@@H]2CCCN2C(=O)c2cccs2)c(=O)n(C)c1=O,.,.,.,.,.,.
CCCCn1nc(NC(=O)COC)c2cc3ccc(C)cc3nc21,.,.,.,.,.,9.0
O=[N+]([O-])c1ccc(S(=O)(=O)N2CCSC2c2ccco2)cc1 (centres undefined),.,.,.,.,-4.6,.
Cc1ccc2cc(/C=C(\C#N)C(N)=O)c(N3CCCCC3)nc2c1,.,.,.,.,.,.
C=C(C)CSc1cc(C)c(C#N)c2nc3ccccc3n12,.,.,.,6,.,.
O=C(CN(C(=O)c1ccc(Cl)cc1)C1CCCCC1)Nc1ccc(Cl)c([N+](=O)[O-])c1,.,.,.,.,.,.
NCC(=O)N1CCC(C(=O)N[C@@H](Cc2c[nH]c3ccccc23)C(=O)O)CC1,.,.,.,.,.,.
CC1CCCC(C)N1C(=O)COC(=O)C1CCN(S(=O)(=O)c2c(Cl)cccc2Cl)CC1 (centres undefined),.,.,.,.,.,.
COc1cc(/C=C2/C(=O)ON=C2c2ccccc2)ccc1O,.,.,.,.,-4.81,.
CCOC(=O)c1ccccc1NC(=S)N1CCC(C)CC1,.,.,.,.,.,.
CC(C)N(C)Cc1nnnn1CC(=O)N(C)Cc1ccc(F)cc1,.,.,.,.,.,.
SMILES,KCNK3 block,KCNK9 block,KCNQ1 act,KCNQ1 inh,Kir21 block,hERG protect
CC(OC(=O)Cc1c[nH]c2ccccc12)C(=O)Nc1ccccc1F (centres undefined),.,.,.,.,-5.7,.
COc1ccc(NC(=O)COC(=O)c2ccc(-n3cnnn3)cc2)cc1Cl,.,.,.,.,.,.
O=C(NC(=S)Nc1ccc(Cl)cc1)c1cncc(Br)c1,.,.,.,.,.,.
CCOC(=O)c1c(-c2ccccc2)c2cc(OC)ccc2n1CCCN(C)C,.,.,.,.,-7.05,.
CC(C)(C)CC(=O)Nc1ccc(S(=O)(=O)N2CCCC2)cc1,.,.,.,.,.,.
Cc1ccc(C)c(Cn2c(O)c(N=NC(=S)Nc3ccccc3F)c3ccccc32)c1,.,.,.,.,.,4.7
CCCN1C(=O)/C(=C\C=C2\N(CC)c3ccccc3C2(C)C)SC1=S,.,.,.,9,.,.
CC1CCCCN1c1nc(-c2ccncc2)nc2ccccc12 (centres undefined),.,.,.,.,.,.
COc1ccc(CNCCC(c2ccc(OC(C)C)cc2)C(C)C)cc1OC (centres undefined),.,.,.,.,.,.
Cc1cccc(NS(=O)(=O)c2c(C)[nH]c(C)c2C(=O)N2CCCC2)c1,.,.,.,.,.,.
